Our source for the zone of inhibition values is ChEMBL document CHEMBL1932971, “Synthesis of uriedo and thiouriedo derivatives of peptide conjugated heterocycles - A new class of promising antimicrobials” (2012).

Common to all, as to assay type: functional
Common to all, as to conditions: read-out: DIZ

One assay relates to Escherichia coli. Kind of assay: Antibacterial activity against Escherichia coli at 30 ug/ml after 24 hrs by agar well diffusion method. In outline: (§1)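 Agar well diffusion. Inocula were grown in nutrient broth at 37 °C for 24 h, then subcultured in nutrient broth at room temperature. Compounds were made as a 1 mg/mL DMSO stock and diluted to 30 µg/mL final. Nutrient agar plates were spread-inoculated and 6 mm wells each got 0.1 mL. Controls were amoxicillin (reference) and DMSO (negative). Incubation was 24 h at 37 °C. Inhibition zone was measured in mm as the mean of three determinations.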

Another assay concerns Xanthomonas oryzae. Kind of assay: Antibacterial activity against Xanthomonas oryzae at 30 ug/ml after 24 hrs by agar well diffusion method.
Another assay deals with Klebsiella pneumoniae. Description: Antibacterial activity against Klebsiella pneumoniae at 30 ug/ml after 24 hrs by agar well diffusion method. In short, it runs like this: as §1
In general terms: A growth-free zone around the sample is the usual read-out of agar diffusion tests.

In another assay the test system is Staphylococcus aureus. Description: Antibacterial activity against coagulase-positive Staphylococcus aureus at 30 ug/ml after 24 hrs by agar well diffusion method. In short, it runs like this:
as §1

The subject of a further assay is Aspergillus niger. Kind of assay: Antifungal activity against Aspergillus niger at 30 ug/ml after 72 hrs by agar well diffusion method. In outline:
(§2)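 Fungal well diffusion. Inocula were subcultured in nutrient broth for one day, then spread on solidified medium. Compounds were made as a 1 mg/mL DMSO stock and diluted to 30 µg/mL final. Each 6 mm well got 0.1 mL. Controls were bavistin (reference) and DMSO (negative). Plates stood for 3 days at room temperature. Inhibition zone was measured in mm as the mean of three determinations.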

The test system of the next assay is Aspergillus flavus. Kind of assay: Antifungal activity against Aspergillus flavus at 30 ug/ml after 72 hrs by agar well diffusion method. In outline: as §2
Another assay concerns Fusarium oxysporum. Description: Antifungal activity against Fusarium oxysporum at 30 ug/ml after 72 hrs by agar well diffusion method. In outline:
as §2

Numbered stars: 1 amine (or outer) side, 2 acyl side, 3 side chain; on linkers, the order of the positions; unused ones are H or OH. Peptide text beside a SMILES is read from it. * marks the point of attachment. Piperazinyl(4-(2,3-Cl2Ph)) = Clc1cccc(N2CCN(*)CC2)c1Cl; Thiocarbamoyl(N-4-ClPh) = S=C(Nc1ccc(Cl)cc1)*; Thiocarbamoyl(4-MeOPh) = COc1ccc(NC(=S)*)cc1; NH(4-MeO-phenyl) = COc1ccc(N*)cc1; NH(4-Cl-phenyl) = Clc1ccc(N*)cc1; X1 = Fc1ccc2c(C3CCN(*)CC3)noc2c1; CO = O=C([*:1])[*:2]

As to `CC[C@H](C)[C@H](NC(=O)CNC(=O)CNC(=S)Nc1ccc(Cl)cc1)C(=O)N1CCC[C@H]1C(=O)N1CCC(c2noc3cc(F)ccc23)CC1` ({Thiocarbamoyl(N-4-ClPh)}-GGIP-X1), the zone of inhibition at 30 µg/mL stood at 28 mm with Escherichia coli; 25 mm in the assay on Xanthomonas oryzae; 21 mm with Klebsiella pneumoniae; 21 mm with Staphylococcus aureus; 29 mm in the assay with Aspergillus niger; 27 mm in the assay on Aspergillus flavus. In addition, the zone of inhibition at 30 µg/mL in the assay with Fusarium oxysporum amounted to 29 mm.

In the case of `O=C(CNC(=S)Nc1ccc(Cl)cc1)NCC(=O)N[C@@H](Cc1ccccc1)C(=O)N1CCC[C@H]1C(=O)N1CCC(c2noc3cc(F)ccc23)CC1` ({Thiocarbamoyl(N-4-ClPh)}-GGFP-X1), the zone of inhibition at 30 µg/mL with Escherichia coli was determined as 30 mm; in the assay on Xanthomonas oryzae, 27 mm; with Klebsiella pneumoniae, 26 mm; with Staphylococcus aureus, 24 mm; in the assay with Aspergillus niger it was 33 mm; with Aspergillus flavus, 29 mm. Besides, the zone of inhibition at 30 µg/mL in the assay with Fusarium oxysporum is 31 mm.

`O=C(CNC(=S)Nc1ccc(Cl)cc1)NCC(=O)N[C@@H](Cc1ccccc1)C(=O)N1CCC[C@H]1C(=O)N1CCN(c2cccc(Cl)c2Cl)CC1` ({Thiocarbamoyl(N-4-ClPh)}-GGFP-{Piperazinyl(4-(2,3-Cl2Ph))}): the zone of inhibition at 30 µg/mL was determined as 29 mm with Escherichia coli; 26 mm in the assay on Xanthomonas oryzae; 25 mm with Klebsiella pneumoniae; 23 mm in the assay with Staphylococcus aureus; 32 mm with Aspergillus niger; 28 mm in the assay on Aspergillus flavus. The zone of inhibition at 30 µg/mL in the assay on Fusarium oxysporum came out at 30 mm.

With `COc1ccc(NC(=S)NCC(=O)NCC(=O)N[C@@H](Cc2ccccc2)C(=O)N2CCC[C@H]2C(=O)N2CCC(c3noc4cc(F)ccc34)CC2)cc1` ({Thiocarbamoyl(4-MeOPh)}-GGFP-X1), the zone of inhibition at 30 µg/mL in the assay with Escherichia coli came to 24 mm; in the assay on Xanthomonas oryzae it was 22 mm; with Klebsiella pneumoniae it was 21 mm; in the assay on Staphylococcus aureus, 19 mm; in the assay with Aspergillus niger, 28 mm; with Aspergillus flavus it was 23 mm. Further, the zone of inhibition at 30 µg/mL in the assay with Fusarium oxysporum is 25 mm.

In the case of `COc1ccc(NC(=S)NCC(=O)N[C@H](C(=O)NCC(=O)N[C@H](C(=O)N2CCC[C@H]2C(=O)N2CCC(c3noc4cc(F)ccc34)CC2)C(C)C)C(C)C)cc1` ({Thiocarbamoyl(4-MeOPh)}-GVGVP-X1), the zone of inhibition at 30 µg/mL in the assay with Escherichia coli amounted to 28 mm; in the assay on Xanthomonas oryzae, 28 mm; in the assay on Klebsiella pneumoniae it was 26 mm; in the assay on Staphylococcus aureus, 24 mm; in the assay with Aspergillus niger, 31 mm; with Aspergillus flavus, 26 mm. Moreover, the zone of inhibition at 30 µg/mL in the assay with Fusarium oxysporum is 26 mm.

Take `CC[C@H](C)[C@H](NC(=O)CNC(=O)CNC(=S)Nc1ccc(Cl)cc1)C(=O)N1CCC[C@H]1C(=O)N1CCN(c2cccc(Cl)c2Cl)CC1` ({Thiocarbamoyl(N-4-ClPh)}-GGIP-{Piperazinyl(4-(2,3-Cl2Ph))}): the zone of inhibition at 30 µg/mL with Escherichia coli was 27 mm; in the assay on Xanthomonas oryzae it was 24 mm; in the assay on Klebsiella pneumoniae, 20 mm; in the assay on Staphylococcus aureus it was 22 mm; in the assay with Aspergillus niger, 28 mm; in the assay on Aspergillus flavus, 26 mm. Also, the zone of inhibition at 30 µg/mL in the assay with Fusarium oxysporum amounted to 28 mm.

Turning to `O=C([C@H](Cc1c[nH]c2ccccc12)NC(=S)Nc1ccccc1F)N1CCC(c2noc3cc(F)ccc23)CC1`, the zone of inhibition at 30 µg/mL in the assay on Escherichia coli was 13 mm; with Xanthomonas oryzae, 12 mm; in the assay on Klebsiella pneumoniae it was 9 mm; in the assay on Staphylococcus aureus it was 9 mm; in the assay with Aspergillus niger, 13 mm; in the assay with Aspergillus flavus, 10 mm. In addition, in the assay on Fusarium oxysporum, the zone of inhibition at 30 µg/mL worked out at 7 mm.

In the case of `CC[C@H](C)[C@H](NC(=O)CNC(=O)CNC(=O)Nc1ccc(Cl)cc1)C(=O)N1CCC[C@H]1C(=O)N1CCC(c2noc3cc(F)ccc23)CC1` ({NH(4-Cl-phenyl)-CO}-GGIP-X1), the zone of inhibition at 30 µg/mL with Escherichia coli is 26 mm; with Xanthomonas oryzae it was 22 mm; in the assay with Klebsiella pneumoniae, 18 mm; in the assay on Staphylococcus aureus it was 19 mm; with Aspergillus niger, 27 mm; with Aspergillus flavus, 24 mm. The zone of inhibition at 30 µg/mL in the assay on Fusarium oxysporum came out at 26 mm.

On to `COc1ccc(NC(=S)NCC(=O)NCC(=O)N[C@@H](Cc2ccccc2)C(=O)N2CCC[C@H]2C(=O)N2CCN(c3cccc(Cl)c3Cl)CC2)cc1` ({Thiocarbamoyl(4-MeOPh)}-GGFP-{Piperazinyl(4-(2,3-Cl2Ph))}), for which the zone of inhibition at 30 µg/mL in the assay with Escherichia coli amounted to 23 mm; in the assay with Xanthomonas oryzae, 21 mm; with Klebsiella pneumoniae, 20 mm; with Staphylococcus aureus, 18 mm; in the assay on Aspergillus niger, 29 mm; in the assay on Aspergillus flavus it was 22 mm. The zone of inhibition at 30 µg/mL in the assay on Fusarium oxysporum was 24 mm.

In the case of `O=C(Nc1ccccc1F)N[C@@H](Cc1c[nH]c2ccccc12)C(=O)N1CCC(c2noc3cc(F)ccc23)CC1`, the zone of inhibition at 30 µg/mL was found to be 11 mm in the assay on Escherichia coli; 11 mm with Xanthomonas oryzae; 8 mm in the assay with Klebsiella pneumoniae; 8 mm with Staphylococcus aureus; 12 mm with Aspergillus niger; 9 mm with Aspergillus flavus. Also, in the assay on Fusarium oxysporum, the zone of inhibition at 30 µg/mL is 8 mm.

Take `CC[C@H](C)[C@H](NC(=O)CNC(=O)CNC(=O)Nc1ccc(OC)cc1)C(=O)N1CCC[C@H]1C(=O)N1CCC(c2noc3cc(F)ccc23)CC1` ({NH(4-MeO-phenyl)-CO}-GGIP-X1): the zone of inhibition at 30 µg/mL was 22 mm in the assay with Escherichia coli; 17 mm with Xanthomonas oryzae; 16 mm with Klebsiella pneumoniae; 14 mm in the assay with Staphylococcus aureus; 23 mm in the assay on Aspergillus niger; 19 mm in the assay with Aspergillus flavus. Besides, the zone of inhibition at 30 µg/mL in the assay on Fusarium oxysporum worked out at 21 mm.

`CC[C@H](C)[C@H](NC(=O)CNC(=O)CNC(=S)Nc1ccc(OC)cc1)C(=O)N1CCC[C@H]1C(=O)N1CCC(c2noc3cc(F)ccc23)CC1` ({Thiocarbamoyl(4-MeOPh)}-GGIP-X1): the zone of inhibition at 30 µg/mL in the assay with Escherichia coli was determined as 24 mm; in the assay on Xanthomonas oryzae it was 20 mm; in the assay with Klebsiella pneumoniae, 14 mm; in the assay with Staphylococcus aureus, 16 mm; with Aspergillus niger, 26 mm; in the assay with Aspergillus flavus, 22 mm. Besides, the zone of inhibition at 30 µg/mL with Fusarium oxysporum amounted to 24 mm.

As for `O=C(CNC(=O)Nc1ccc(Cl)cc1)NCC(=O)N[C@@H](Cc1ccccc1)C(=O)N1CCC[C@H]1C(=O)N1CCN(c2cccc(Cl)c2Cl)CC1` ({NH(4-Cl-phenyl)-CO}-GGFP-{Piperazinyl(4-(2,3-Cl2Ph))}), the zone of inhibition at 30 µg/mL in the assay with Escherichia coli came to 27 mm; in the assay on Xanthomonas oryzae it was 24 mm; in the assay with Klebsiella pneumoniae, 22 mm; in the assay on Staphylococcus aureus, 20 mm; in the assay with Aspergillus niger, 30 mm; with Aspergillus flavus, 25 mm. In addition, in the assay with Fusarium oxysporum, the zone of inhibition at 30 µg/mL came out at 27 mm.

As for `COc1ccc(NC(=O)NCC(=O)NCC(=O)N[C@@H](Cc2ccccc2)C(=O)N2CCC[C@H]2C(=O)N2CCC(c3noc4cc(F)ccc34)CC2)cc1` ({NH(4-MeO-phenyl)-CO}-GGFP-X1), the zone of inhibition at 30 µg/mL with Escherichia coli was determined as 26 mm; in the assay on Xanthomonas oryzae, 24 mm; in the assay with Klebsiella pneumoniae, 19 mm; in the assay on Staphylococcus aureus it was 17 mm; in the assay with Aspergillus niger, 27 mm; in the assay on Aspergillus flavus, 20 mm. Also, the zone of inhibition at 30 µg/mL in the assay with Fusarium oxysporum was determined as 23 mm.

With `O=C(Nc1ccccc1F)N[C@@H](Cc1c[nH]c2ccccc12)C(=O)N1CCN(c2cccc(Cl)c2Cl)CC1`, the zone of inhibition at 30 µg/mL was 9 mm in the assay on Escherichia coli; 9 mm with Xanthomonas oryzae; 10 mm in the assay with Klebsiella pneumoniae; 11 mm with Staphylococcus aureus; 10 mm with Aspergillus niger; 11 mm in the assay on Aspergillus flavus. In the assay on Fusarium oxysporum, the zone of inhibition at 30 µg/mL was 7 mm.

As for `COc1ccc(NC(=S)NCC(=O)N[C@@H](Cc2ccccc2)C(=O)NCC(=O)N[C@@H](Cc2ccccc2)C(=O)N2CCC[C@H]2C(=O)N2CCC(c3noc4cc(F)ccc34)CC2)cc1` ({Thiocarbamoyl(4-MeOPh)}-GFGFP-X1), the zone of inhibition at 30 µg/mL in the assay on Escherichia coli stood at 31 mm; in the assay on Xanthomonas oryzae, 31 mm; in the assay on Klebsiella pneumoniae, 31 mm; with Staphylococcus aureus it was 29 mm; in the assay with Aspergillus niger it was 36 mm; in the assay with Aspergillus flavus, 30 mm. Further, in the assay on Fusarium oxysporum, the zone of inhibition at 30 µg/mL was 33 mm.

For `COc1ccc(NC(=S)NCC(=O)N[C@@H](Cc2ccccc2)C(=O)NCC(=O)N[C@@H](Cc2ccccc2)C(=O)N2CCC[C@H]2C(=O)N2CCN(c3cccc(Cl)c3Cl)CC2)cc1` ({Thiocarbamoyl(4-MeOPh)}-GFGFP-{Piperazinyl(4-(2,3-Cl2Ph))}), the zone of inhibition at 30 µg/mL in the assay with Escherichia coli stood at 29 mm; in the assay on Xanthomonas oryzae it was 28 mm; in the assay with Klebsiella pneumoniae, 29 mm; with Staphylococcus aureus, 26 mm; with Aspergillus niger it was 32 mm; in the assay on Aspergillus flavus, 28 mm. Also, the zone of inhibition at 30 µg/mL in the assay with Fusarium oxysporum was found to be 29 mm.
